Results reported in ChEMBL document CHEMBL1782026, “Synthesis and biological evaluation of 1α,25-dihydroxyvitamin D(3) analogues hydroxymethylated at C-26” (2011).
Active and inactive are the calls of the source. The calls are words filed in the database; no cut-off is given here.

Key:
MCF7 [1] = test: Antiproliferative activity against human MCF7 cells assessed as DNA level measured after 6 days by calorimetric analysis; format: functional, cell-based
How it was run: (§1)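 MCF-7 cells in DMEM F12 with 5% FBS at 37 °C, 5% CO2, seeded at 100 000 cells/well in six-well plates. After 24 h, treated in triplicate for 6 days with graded doses or 0.1% ethanol vehicle; medium and ligand replaced every other day. DNA content by Burton assay, expressed as percent of vehicle control; three independent experiments, mean ± SD.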

MCF7 [2] = test: Antiproliferative activity against human MCF7 cells assessed as DNA level at 100 nM measured after 6 days by calorimetric analysis; format: functional; details: MCF7, 144 h, read-out: GI; how it was run: as §1
MCF7 [3] = test: Antiproliferative activity against human MCF7 cells assessed as DNA level at 10 nM measured after 6 days by calorimetric analysis; format: functional; details: MCF7, 144 h, read-out: GI; how it was run: as §1
MCF7 [4] = test: Antiproliferative activity against human MCF7 cells assessed as DNA level at 1 nM measured after 6 days by calorimetric analysis; format: functional; details: MCF7, 144 h, read-out: GI; how it was run: as §1
SW480-ADH [5] = test: Induction of differentiation of human SW480-ADH cells to adhesive epithelial phenotype at 10^-7 M after 48 hrs by phase-contrast microscopy; format: functional, cell-based
How it was run: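 SW480-ADH cells in RPMI/10% FCS were exposed for 48 h to 10^-7 M compound or vehicle in charcoal-treated FCS medium. Adhesive epithelial morphology was judged by phase-contrast microscopy; a representative experiment is shown.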

SW480-ADH [6] = test: Induction of E-cadherin expression in human SW480-ADH cell at 10^-7 M after 48 hrs by Western blot analysis; format: functional, cell-based
How it was run: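 SW480-ADH cells grown in RPMI with 10% FCS, GlutaMAX and penicillin/streptomycin. Treated 48 h at 10^-7 M in charcoal-treated FCS medium; controls received matching vehicle. Anti-E-cadherin Western blot with β-tubulin as loading control and ECL detection. Values are mean fold-increase from two experiments.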

[7] = target: T1, Vitamin D3 receptor (Homo sapiens) (UniProt P11473); test: Transactivation of human VDR transfected in african green monkey COS7 cells after 24 hrs by luciferase reporter gene assay; format: cell-based; details: COS-7
T1 sequence (whole entry): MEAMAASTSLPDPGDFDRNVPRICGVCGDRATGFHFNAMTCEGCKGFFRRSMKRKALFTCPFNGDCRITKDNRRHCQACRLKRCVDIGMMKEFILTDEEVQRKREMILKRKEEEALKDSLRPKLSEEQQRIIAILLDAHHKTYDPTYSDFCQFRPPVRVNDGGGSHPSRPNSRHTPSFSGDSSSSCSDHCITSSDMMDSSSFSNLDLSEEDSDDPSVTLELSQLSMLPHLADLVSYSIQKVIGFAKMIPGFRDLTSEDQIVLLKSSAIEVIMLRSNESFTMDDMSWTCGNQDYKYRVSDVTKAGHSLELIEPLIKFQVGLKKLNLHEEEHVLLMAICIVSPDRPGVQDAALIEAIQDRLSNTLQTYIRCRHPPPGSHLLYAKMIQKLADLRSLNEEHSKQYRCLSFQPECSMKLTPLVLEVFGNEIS
How it was run: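 Transfected 16 h (Polyfect) with 62.5 ng WT VDR expression plasmid and 125 ng rat 24-hydroxylase promoter VDRE-luciferase. Then treated 24 h with graded concentrations in DMEM with 1% bovine growth serum, lysed, and assayed by dual luciferase; ±SD.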

[8] = target: T1, Vitamin D3 receptor (Homo sapiens); test: Transactivation of human VDR transfected in human SW480-ADH cells assessed as vitamin D response element-mediated transcriptional activity measured 8 hrs post infection by luciferase reporter gene assay; format: cell-based
How it was run: (§2)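 SW480-ADH cells, transfected in triplicate (JetPEI) with 4VDRE-DR3-tk-LUC reporter, four tandem consensus DR3 VDREs upstream of HSV tk promoter. Treated with graded concentrations in charcoal-treated FCS medium, read at 8 or 48 h. Firefly luciferase normalized to Renilla by dual luciferase assay; mean ± SD, n = 3.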

[9] = target: T1, Vitamin D3 receptor (Homo sapiens); test: Transactivation of human VDR transfected in human SW480-ADH cells assessed as vitamin D response element-mediated transcriptional activity measured 48 hrs post infection by luciferase reporter gene assay; format: cell-based; how it was run: as §2

| Activity [7] | Activity [8] | Activity [9] | Compound | growth inhibition (GI) (MCF7 [1]) | inhibition of growth at 0.1 µM (MCF7 [2]) | inhibition of growth at 0.01 µM (MCF7 [3]) | inhibition of growth at 0.001 µM (MCF7 [4]) | Activity (SW480-ADH [5]) | Activity (SW480-ADH [6]) |
| --- | --- | --- | --- | --- | --- | --- | --- | --- | --- |
|  |  |  | C=C1/C(=C\C=C2/CCC[C@]3(C)[C@@H]([C@H](C)CCCC(C)(C)O)CC[C@@H]23)C[C@@H](O)C[C@@H]1O [CALCITRIOL] | Dose-dependent effect | 66% | 50% | 15% |  |  |
| Active | Dose-dependent effect | Dose-dependent effect | C=C1/C(=C\C=C2/CCC[C@]3(C)[C@@H]([C@H](C)CCC[C@@](C)(O)[C@@H](C)CO)CC[C@@H]23)C[C@@H](O)C[C@@H]1O |  | 65% |  |  | Active | Active |
|  | Dose-dependent effect | Dose-dependent effect | C=C1/C(=C\C=C2/CCC[C@]3(C)[C@@H]([C@H](C)CCC[C@@](C)(O)CCO)CC[C@@H]23)C[C@@H](O)C[C@@H]1O |  | 53% |  |  | Active | Active |
